Measurements: ChEMBL document CHEMBL3259740, “Design, synthesis and evaluation of novel diaryl urea derivatives as potential antitumor agents” (Eur J Med Chem, 2014)

What was measured:
MX1 = assay: Cytotoxicity against human MX1 cells assessed as growth inhibition after 120 hrs by MTT assay; format: functional, cell-based; conditions: MX1, 120 h
Procedure, shortened: (§1)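 Cells kept in DMEM with 10% FBS, penicillin and streptomycin at 37 °C, 5% CO2. Seeded at 2000 cells/well, grown 24 h, then exposed to a range of compound concentrations for 120 h. MTT at 0.5 mg/mL added for 4 h at 37 °C. Formazan dissolved in DMSO, absorbance read at 570 nm. IC50 is the mean of three determinations.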

A-375 = assay: Cytotoxicity against human A375 cells assessed as growth inhibition after 120 hrs by MTT assay; format: functional, cell-based; conditions: A-375, 120 h; procedure, shortened: as §1
HepG2 = assay: Cytotoxicity against human HepG2 cells assessed as growth inhibition after 120 hrs by MTT assay; format: functional, cell-based; conditions: HepG2, 120 h; procedure, shortened: as §1
KETR3 = assay: Cytotoxicity against human Ketr3 cells assessed as growth inhibition after 120 hrs by MTT assay; format: functional, cell-based; conditions: KETR3, 120 h; procedure, shortened: as §1
HT-29 [1] = assay: Cytotoxicity against human HT-29 cells assessed as growth inhibition after 120 hrs by MTT assay; format: functional, cell-based; conditions: HT-29, 120 h; procedure, shortened: as §1
HT-29 [2] = assay: Potency index, ratio of sorafenib IC50 to compound IC50 for human HT-29 cells; format: functional
[3] = target: Serine/threonine-protein kinase B-raf (Homo sapiens, UniProt P15056); assay: Inhibition of B-Raf (unknown origin) after 1 hr by ADP-Glo assay
Serine/threonine-protein kinase B-raf, sequence (P15056 whole entry): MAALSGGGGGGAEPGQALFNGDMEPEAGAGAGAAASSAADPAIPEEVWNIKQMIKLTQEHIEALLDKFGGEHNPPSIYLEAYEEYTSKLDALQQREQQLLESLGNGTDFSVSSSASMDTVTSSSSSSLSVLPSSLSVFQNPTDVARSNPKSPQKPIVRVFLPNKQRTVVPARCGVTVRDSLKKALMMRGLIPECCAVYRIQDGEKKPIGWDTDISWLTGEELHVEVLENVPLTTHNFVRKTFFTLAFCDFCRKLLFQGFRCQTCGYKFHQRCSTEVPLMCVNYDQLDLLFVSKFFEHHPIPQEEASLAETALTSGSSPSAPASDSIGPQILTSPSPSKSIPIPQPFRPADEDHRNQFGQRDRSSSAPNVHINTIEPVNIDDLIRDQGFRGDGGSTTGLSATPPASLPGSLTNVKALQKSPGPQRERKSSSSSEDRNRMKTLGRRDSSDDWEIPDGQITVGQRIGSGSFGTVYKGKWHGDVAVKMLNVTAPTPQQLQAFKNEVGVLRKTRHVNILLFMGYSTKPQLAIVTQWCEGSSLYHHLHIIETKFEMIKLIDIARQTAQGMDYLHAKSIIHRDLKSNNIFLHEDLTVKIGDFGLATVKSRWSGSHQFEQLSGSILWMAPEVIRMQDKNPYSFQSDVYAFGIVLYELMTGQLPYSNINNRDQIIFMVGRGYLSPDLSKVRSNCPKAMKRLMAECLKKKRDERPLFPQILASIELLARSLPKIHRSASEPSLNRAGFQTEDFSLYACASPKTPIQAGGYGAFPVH

[4] = target: RAF proto-oncogene serine/threonine-protein kinase (Homo sapiens, UniProt P04049); assay: Inhibition of C-Raf (unknown origin) after 1 hr by ADP-Glo assay
RAF proto-oncogene serine/threonine-protein kinase, sequence (P04049 whole entry): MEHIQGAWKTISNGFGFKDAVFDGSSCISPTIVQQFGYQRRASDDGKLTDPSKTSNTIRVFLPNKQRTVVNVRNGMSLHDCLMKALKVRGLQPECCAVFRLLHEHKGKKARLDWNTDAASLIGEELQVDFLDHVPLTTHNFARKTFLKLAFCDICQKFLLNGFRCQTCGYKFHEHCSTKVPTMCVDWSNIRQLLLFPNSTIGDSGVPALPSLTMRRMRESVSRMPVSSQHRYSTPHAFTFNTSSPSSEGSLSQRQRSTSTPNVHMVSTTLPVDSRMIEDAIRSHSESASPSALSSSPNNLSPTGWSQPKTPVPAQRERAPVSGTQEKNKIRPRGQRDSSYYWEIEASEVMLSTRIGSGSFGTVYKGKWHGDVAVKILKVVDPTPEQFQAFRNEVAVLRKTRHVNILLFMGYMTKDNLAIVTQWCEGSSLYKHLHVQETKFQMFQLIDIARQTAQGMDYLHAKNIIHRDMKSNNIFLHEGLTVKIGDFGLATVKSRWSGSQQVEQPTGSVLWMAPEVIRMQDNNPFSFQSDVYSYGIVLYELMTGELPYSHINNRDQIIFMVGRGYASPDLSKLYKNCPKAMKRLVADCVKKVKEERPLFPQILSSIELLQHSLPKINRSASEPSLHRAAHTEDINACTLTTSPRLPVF
Procedure, shortened: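 Run in duplicate. Kinase, substrate, ATP and compound reacted 1 h at 30 °C. ADP-Glo reagent was added to stop the reaction, followed by 40 min at 27 °C. Kinase detection reagent was then added for a further 30 min at the same temperature before luminescence reading.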

SMILES	IC50 (MX1) [µM]	IC50 (A-375) [µM]	IC50 (HepG2) [µM]	IC50 (KETR3) [µM]	IC50 (HT-29 [1]) [µM]	Ratio IC50 (HT-29 [2])	IC50 [3] [µM]	IC50 [4] [µM]
C/C(=C\c1ccc(NC(=O)Nc2ccc(Cl)c(C(F)(F)F)c2)cc1)C(=O)NC(C)c1ccccc1 (centres undefined)	> 50	> 50	> 50	> 50	> 50			
CNC(=O)c1cc(Oc2ccc(NC(=O)Nc3ccc(Cl)c(C(F)(F)F)c3)cc2)ccn1 [SORAFENIB]	8.27	9.17	8.67	18.8	15.2			
CNC(=O)c1cccc(-c2ccc(NC(=O)Nc3ccc(Cl)c(C(F)(F)F)c3)cc2)c1	> 50	46.5	37.1	39.3	29.3			
CC(NC(=O)C#Cc1ccc(NC(=O)Nc2cc(C(F)(F)F)ccc2Cl)cc1)c1ccccc1 (centres undefined)	16.1	30.5	19	23.2	3.17			
CNC(=O)CCc1ccc(NC(=O)Nc2ccc(Cl)c(C(F)(F)F)c2)cc1	20.4	25.2	21	24	20.6			
CC1CN(C(=O)c2ccc(-c3ccc(NC(=O)Nc4ccc(Cl)c(C(F)(F)F)c4)cc3)cc2)CC(C)O1 (centres undefined)	> 50	> 50	31.1	41.9	2.05	8		
C/C(=C\C(=O)NC(C)c1ccccc1)c1ccc(NC(=O)Nc2ccc(Cl)c(C(F)(F)F)c2)cc1 (centres undefined)	> 50	> 50	> 50	> 50	> 50			
CC(NC(=O)/C=C/Oc1ccc(NC(=O)Nc2ccc(Cl)c(C(F)(F)F)c2)cc1)c1ccccc1 (centres undefined)	13.7	20.7	14.1	14.5	> 50			
CC(NC(=O)CCc1ccc(NC(=O)Nc2ccc(Cl)c(C(F)(F)F)c2)cc1)c1ccccc1 (centres undefined)	> 50	> 50	> 50	> 50	26.5			
CNC(=O)/C=C/c1ccc(NC(=O)Nc2ccc(Cl)c(C(F)(F)F)c2)cc1	13.8	20.9	20.4	21.2	11.7			
CC(NC(=O)/C=C/c1ccc(NC(=O)Nc2ccc(Cl)c(C(F)(F)F)c2)cc1)c1ccccc1 (centres undefined)	3.13	20.8	12.2	21.2	1.06			
CC(NC(=O)C#Cc1ccc(NC(=O)Nc2ccc(Cl)c(C(F)(F)F)c2)cc1)c1ccccc1 (centres undefined)	12.8	16.8	20.5	21.4	4.92			
CNC(=O)/C=C(\C)c1ccc(NC(=O)Nc2ccc(Cl)c(C(F)(F)F)c2)cc1	> 50	> 50	> 50	> 50	> 50			
CC1CN(C(=O)c2ccc(-c3ccc(NC(=O)Nc4cc(C(F)(F)F)ccc4Cl)cc3)cc2)CC(C)O1 (centres undefined)	> 50	> 50	> 50	> 50	1.9	8		
CC(NC(=O)/C=C/Oc1ccc(NC(=O)Nc2cc(C(F)(F)F)ccc2Cl)cc1)c1ccccc1 (centres undefined)	16.1	16	11.9	16.4	> 50			
CC(NC(=O)c1ccc(-c2ccc(NC(=O)Nc3cc(C(F)(F)F)ccc3Cl)cc2)cc1)c1ccccc1 (centres undefined)	17.7	16.9	18.4	16.8	6.57			
CNC(=O)/C(C)=C/c1ccc(NC(=O)Nc2ccc(Cl)c(C(F)(F)F)c2)cc1	> 50	> 50	44.3	> 50	> 50			
CC1CN(C(=O)CCc2ccc(NC(=O)Nc3ccc(Cl)c(C(F)(F)F)c3)cc2)CC(C)O1 (centres undefined)	> 50	> 50	> 50	> 50	> 50			
CC(NC(=O)/C=C/c1ccc(NC(=O)Nc2cc(C(F)(F)F)ccc2Cl)cc1)c1ccccc1 (centres undefined)	1.89	40.9	35.9	14.3	4.19			
C/C(=C\C(=O)N1CC(C)OC(C)C1)c1ccc(NC(=O)Nc2ccc(Cl)c(C(F)(F)F)c2)cc1 (centres undefined)	> 50	46.2	> 50	> 50	26.2			
O=C(CCc1ccc(NC(=O)Nc2ccc(Cl)c(C(F)(F)F)c2)cc1)NC1CCC1	24	> 50	> 50	> 50	21.3			
O=C(/C=C/c1ccc(NC(=O)Nc2ccc(Cl)c(C(F)(F)F)c2)cc1)NC1CCC1	4.53	15.4	7.51	17.3	4.43			
CC1CN(C(=O)/C=C/c2ccc(NC(=O)Nc3ccc(Cl)c(C(F)(F)F)c3)cc2)CC(C)O1 (centres undefined)	12.8	> 50	45.9	> 50	9.1			
CC(NC(=O)c1ccc(-c2ccc(NC(=O)Nc3ccc(Cl)c(C(F)(F)F)c3)cc2)cc1)c1ccccc1 (centres undefined)	4.63	12.8	16.8	19.3	5.96			
C/C(=C\c1ccc(NC(=O)Nc2ccc(Cl)c(C(F)(F)F)c2)cc1)C(=O)N1CC(C)OC(C)C1 (centres undefined)	> 50	> 50	> 50	> 50	> 50			
CC(NC(=O)c1cccc(-c2ccc(NC(=O)Nc3ccc(Cl)c(C(F)(F)F)c3)cc2)c1)c1ccccc1 (centres undefined)	5.24	5.17	5.67	6.46	6.32		> 50	> 50
CNC(=O)C#Cc1ccc(NC(=O)Nc2ccc(Cl)c(C(F)(F)F)c2)cc1	26.4	> 50	23.3	24.7	14			
CNC(=O)/C=C/Oc1ccc(NC(=O)Nc2ccc(Cl)c(C(F)(F)F)c2)cc1	18.8	36.8	24.2	> 50	> 50			
